The values below come from ChEMBL document CHEMBL3045078, “Insecticidal effect and chemical composition of the volatile oil from Bergenia ligulata” (2011).

Activity calls are given as the source filed them. The rule behind the calls is not given here.

Test [1] has as its system Drosophila melanogaster. Description: Adulticidal activity against adult Drosophila melanogaster (males/females 1:1 ratio) assessed as mortality measured after 3 hr. The format is functional. In a few lines: (§1)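 Topical dose applied to the abdomen of ice-immobilised adults, 5–7 days old, in 0.5 μL acetone. Controls received acetone only. Flies were held at 25 °C, RH >60%, on a 12 h light/dark cycle. Thirty flies per dose, three replicates. Survival was recorded 3 h after treatment. Mortality means inability to move, with recovery checked.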

In test [2] the test system is Drosophila melanogaster. The experiment in a line: Adulticidal activity against adult Drosophila melanogaster (males/females 1:1 ratio) assessed as mortality at 0.5 ng/adult measured after 3 hr. The test is classed as functional, organism-based.
Test [3] deals with Drosophila melanogaster. The experiment in a line: Adulticidal activity against adult Drosophila melanogaster (males/females 1:1 ratio) assessed as mortality at 1 ng/adult measured after 3 hr. The test is classed as functional, organism-based.
For test [4], the system named is Drosophila melanogaster. The experiment in a line: Adulticidal activity against adult Drosophila melanogaster (males/females 1:1 ratio) assessed as mortality at 2 ng/adult measured after 3 hr. The format is functional, organism-based. In a few lines: as §1
For test [5], the system named is Drosophila melanogaster. The experiment in a line: Adulticidal activity against adult Drosophila melanogaster (males/females 1:1 ratio) assessed as mortality at 20 ng/adult measured after 3 hr. The test is classed as functional, organism-based. In a few lines: as §1

For `COc1ccc2c(c1OC)CN1CCc3cc4c(cc3[C@@H]1C2)OCO4` [CANADINE], in the test with Drosophila melanogaster [1], the LD50 amounted to 2.5 µg.

In the case of `C[C@@H]1CC[C@H]2[C@H](C)CC[C@@H](c3ccoc3)N2C1` [(-)-7-EPI-DEOXYNUPHARIDINE], the LD50 in the test with Drosophila melanogaster [1] turned out to be 0.9 µg.

Turning to `C=C(C)[C@H]1Cc2c(ccc3c2O[C@@H]2COc4cc(OC)c(OC)cc4[C@@H]2C3=O)O1` [ROTENONE], the LD50 in the test with Drosophila melanogaster [1] stood at 3.68 µg.

As to `C[C@H]1CC=CC(=O)O1` [(+)-(6S)-PARASORBIC ACID], the result in the test on Drosophila melanogaster [2] and in the test on Drosophila melanogaster [3] was inactive. The result in the test with Drosophila melanogaster [4] and in the test with Drosophila melanogaster [5] was Active. For the same compound, in the test on Drosophila melanogaster [1], the LD50 came to 1.44 µg.
